For orientation: IC50 means the concentration at which inhibition is half-maximal.

Experiment [1] has as its system LNCaP. Description: Antitumor activity against human LNCaP cells xenografted in SCID mouse assessed as reduction in microvascular density at 10 mg/kg,ip administration measured after 4 weeks by immunohistochemical analysis relative to control. Type of experiment: functional. Details: scale not given: the % may be the effect or the level left. In outline: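 LNCaP xenografts were grown subcutaneously on both flanks of male SCID mice and treated i.p. at 10 mg/kg once daily for 4 weeks, starting 4 weeks after inoculation, with a vehicle control. Tumors were collected at the end of treatment for CD31 immunohistochemistry. Microvascular structures were counted in at least five areas per tumor, using eight tumors from eight mice. Data are mean ± SEM.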
(In general: Xenograft models place foreign cells or tissue in a host animal.)

Experiment [2] relates to LNCaP. Description: Antitumor activity against human LNCaP cells xenografted in SCID mouse assessed as increase in positive cells of cleaved caspase-3 at 10 mg/kg,ip administration measured after 4 weeks by immunohistochemical analysis. Type of experiment: functional. In outline: (§1)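 LNCaP subcutaneous xenograft tumors in SCID mice, collected at the end of 4 weeks of 10 mg/kg ip daily dosing or vehicle. IHC for Ki67 and cleaved caspase 3 run on eight tumors from eight mice, at least five fields each; positive cells counted; mean ± SEM reported.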

Experiment [3] deals with MDA-PCa-118b. The experiment is described as follows: Antitumor activity against patient derived MDA-PCa-118b cells xenografted in SCID mouse assessed as reduction in tumor burden in femur at 10 mg/kg,ip administration measured after 4 weeks by hematoxylin and eosin staining based analysis. Type of experiment: functional, organism-based. The following applies: Homo sapiens. The method, boiled down:
(§2)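 AR-PDX 118b cells (1×10^5) injected via intra-femoral artery in male SCID mice (8–9 weeks). After 2 weeks, 10 mg/kg/day ip or vehicle for 4 weeks (n = 9/group). X-ray imaging every two weeks. At the end, femurs CT-scanned (5 per group) with 3D-reconstruction tumor size, and H&E histology used for tumor/femur area ratio.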

Experiment [4] deals with MCF7. The experiment is described as follows: Cytotoxicity against human MCF7 cells assessed as inhibition of cell growth incubated for 72 hrs by MTT assay. The format is functional, cell-based. The following applies: MCF7, 72 h.
Experiment [5] deals with LNCaP. The experiment is described as follows: Antitumor activity against human LNCaP cells xenografted in SCID mouse assessed as reduction in tumor growth at 10 mg/kg,ip administration measured after 1 week. The following applies: time 1.0 weeks. The format is functional, organism-based. In outline:
(§3)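 LNCaP cells (1×10^7) injected subcutaneously on both flanks of male SCID mice. From 4 weeks post-inoculation, 10 mg/kg ip daily for 4 weeks or vehicle (n = 10 vs 11). Caliper tumor size measured weekly (length × width²/2); survival endpoint at tumor diameter 3 cm.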

The test system of experiment [6] is MDA-PCa-118b. Description: Antitumor activity against patient derived MDA-PCa-118b cells xenografted in SCID mouse assessed as reduction in tumor burden in femur at 10 mg/kg,ip administration measured after 4 weeks by CT imaging analysis. The format is functional, organism-based. The following applies: Homo sapiens. The method, boiled down: as §2
Experiment [7] has as its system MDA-PCa-118b. The experiment is described as follows: Antitumor activity against patient derived MDA-PCa-118b cells xenografted in SCID mouse assessed as reduction in bone damage at 10 mg/kg,ip administration measured after 4 weeks by X-ray imaging analysis. The format is functional, organism-based. The following applies: Homo sapiens. In outline:
as §2

Experiment [8] concerns PANC-1. Description: Cytotoxicity against human PANC-1 cells assessed as inhibition of cell growth incubated for 72 hrs by MTT assay. The format is functional, cell-based. The following applies: PANC-1, 72 h. The method, boiled down: (§4)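 Cells seeded and grown to 70–80% confluence, then exposed for 72 h to a titration series (0.2–1000 nM). Viability read by MTT relative to untreated cells, with 6 replicates per concentration. IC50 fitted with a Hill-slope model.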
For orientation: Formazan colour is commonly taken as a measure of viable cells.

In experiment [9] the test system is LNCaP. The experiment is described as follows: Antitumor activity against human LNCaP cells xenografted in SCID mouse assessed as reduction in tumor growth at 10 mg/kg,ip administration measured after 4 weeks. Type of experiment: functional. Details: scale not given: the % may be the effect or the level left. In outline: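 Male SCID mice received 1×10^7 LNCaP cells subcutaneously under the back skin on both sides. Daily i.p. dosing at 10 mg/kg or vehicle began 4 weeks after inoculation and ran for 4 weeks. Tumor length and width were measured weekly, and size was calculated as length × width × width/2.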

Experiment [10] has as its system LNCaP. Description: Antitumor activity against human LNCaP cells xenografted in SCID mouse assessed as reduction in Ki67 expression at 10 mg/kg,ip administration measured after 4 weeks by immunohistochemical analysis. Type of experiment: functional, organism-based. The method, boiled down:
as §1

The test system of experiment [11] is MDA-MB-468. Description: Cytotoxicity against human MDA-MB-468 cells assessed as inhibition of cell growth incubated for 72 hrs by MTT assay. Type of experiment: functional, cell-based. The following applies: MDA-MB-468, 72 h. The method, boiled down:
as §4

Experiment [12] concerns BT-474. Description: Cytotoxicity against human BT-474 cells assessed as inhibition of cell growth incubated for 72 hrs by MTT assay. Type of experiment: functional, cell-based. The following applies: BT-474, 72 h. The method, boiled down: as §4
Experiment [13] can be described thus: Antitumor activity against patient derived MDA-PCa-118b cells xenografted in SCID mouse assessed as reduction in ratio of tumor area to femur area at 10 mg/kg,ip administration measured after 4 weeks by CT imaging analysis. The format is functional, Homo sapiens. On the set-up: scale not given: the % may be the effect or the level left. The method, boiled down: as §2

Experiment [14] deals with LNCaP. The experiment is described as follows: Cytotoxicity against human LNCaP cells assessed as inhibition of cell growth incubated for 72 hrs by MTT assay. The format is functional, cell-based. The method, boiled down: as §4
Experiment [15] concerns LNCaP. Description: Antitumor activity against human LNCaP cells xenografted in SCID mouse assessed as increase in cleaved caspase-3 expression at 10 mg/kg,ip administration measured after 4 weeks by immunohistochemical analysis. The format is functional, organism-based. The method, boiled down: as §1
For experiment [16], the system named is LNCaP. Description: Antitumor activity against human LNCaP cells xenografted in SCID mouse assessed as increase in mouse survival at 10 mg/kg,ip administration measured after 4 weeks. Type of experiment: functional, organism-based. The method, boiled down: as §3
Experiment [17] is described as follows: Antitumor activity against patient derived MDA-PCa-118b cells xenografted in SCID mouse assessed as reduction in femur volume at 10 mg/kg,ip administration measured after 4 weeks by CT imaging analysis. On the set-up: scale not given: the % may be the effect or the level left. Type of experiment: functional, Homo sapiens. In outline: as §2
Experiment [18] relates to MDA-PCa-118b. Description: Antitumor activity against patient derived MDA-PCa-118b cells xenografted in SCID mouse assessed as reduction in bone metastasis at 10 mg/kg,ip administration measured after 4 weeks by X-ray imaging analysis. The format is functional, organism-based. The following applies: Homo sapiens. In outline: as §2

Activity calls are given as the source filed them. The rule behind the calls is not given here.

In the case of `C/C(=N\N=c1/[nH]c2cc(F)c(F)cc2n1C)c1ncccn1`, the Activity is recorded as more than 50% in [1]; 10% in experiment [2]; more than 65% in [9]; more than 50% in [13]; more than 55% in experiment [17]. Also, the result in experiment [3], in experiment [5], in experiment [6], in experiment [7], in experiment [10] and in experiment [15] was Active. For the same molecule, the outcome in experiment [16] and in experiment [18] was Active. Besides, the IC50 in experiment [4] was found to be 3.3 nM; in experiment [8] it was 8 nM; in experiment [11] it was 32 nM; in [12] it was 1 nM; in experiment [14], 11 nM.

Source of the values: ChEMBL document CHEMBL5543124, “Lead Compound Development of SRC-3 Inhibitors with Improved Pharmacokinetic Properties and Anticancer Efficacy” (J Med Chem, 2024).
